# Measurements from different studies.
# Compare with care: the assays were run in different laboratories.
# UGT2B7: UDP-glucuronosyltransferase 2B7 (UGT2B7, Homo sapiens, UniProt P16662)
# KCNH2: Voltage-gated inwardly rectifying potassium channel KCNH2 (KCNH2, Homo sapiens, UniProt Q12809)
Structure (SMILES),target,test,system,conditions,quantity,value
C=C1CC[C@@H]2[C@](C)(CO)[C@H](O)CC[C@@]2(C)[C@@H]1/C=C/C1=CCOC1=O,UGT2B7,"enzyme activity, inhibitor",,100 µM,inhibition,80%
COc1ccc(CCC2CCCC(CCc3ccc(OC)cc3)N2C[C@@H](O)CO)cc1 (stereo in doubt),KCNH2,"ion current, inhibitor, patch clamp",,,IC50,~70 nM
CN1CCN(Cc2ccc(NC(=O)c3cncc(C#Cc4cnc(N)c5ncccc45)c3)cc2C(F)(F)F)CC1,KCNH2,"ion current, inhibitor",,,IC50,> 30000 nM
O=C(O)C(F)(F)C(F)(F)C(F)(F)C(F)(F)C(F)(F)C(F)(F)C(F)(F)F,"Solute carrier organic anion transporter family member 2B1 (SLCO2B1, Homo sapiens, UniProt O94956)","transporter uptake, substrate",CHO,"1 min, pH 7.4",Km,149 µM
C=C1CCC2C(C)(CO)C(=O)CCC2(C)C1C=CC1=CCOC1=O (stereo not drawn),UGT2B7,"enzyme activity, inhibitor",,100 µM,inhibition,90%
CC(C)N1CCC[C@H]1CNC(=O)c1cn(C2CCCC2)c(=O)c2c1c1ccccc1n2C,KCNH2,"ligand displacement, radioligand",,10 µM,inhibition,39%
O=c1ccc2ccccc2o1,KCNH2,"ligand displacement, radioligand",,"10 µM, cell membranes",inhibition,-13.1%
Clc1ccc2c(C3CCN(CCc4c[nH]c5ccccc45)CC3)c[nH]c2c1,KCNH2,"ligand displacement, radioligand",,10 µM,inhibition,99%
CCc1cccc(C(=O)Nc2cc(C)nn2-c2nc(CC)cc(=O)[nH]2)c1,KCNH2,"ligand displacement, radioligand",,10 µM,inhibition,0%
